Active and inactive are the calls of the source. The calls are words filed in the database; no cut-off is given here.
How the values were obtained:
A549 [1] = test: Induction of apoptosis in human A549 cells assessed as formation of apoptotic bodies at 15 to 30 uM measured after 48 hrs by phase contrast microscopic analysis; assay type: functional, cell-based; details: dose 15-30 µM
Outline: (§1)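 A549 seeded at 2×10^5 cells/well and allowed to settle 24 h. Then exposed 48 h to test compound (15 or 30 μM) or diosgenin (30 μM); controls received 0.1% DMSO. Cell shape examined by phase contrast microscopy.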

A549 [2] = test: Induction of apoptosis in human A549 cells assessed as increase in cleaved caspase 9 expression at 7.5 to 30 uM by Western blot analysis; assay type: functional, cell-based; details: dose 7.5-30 µM
Outline: (§2)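 A549 treated with compound (0, 7.5, 15, 30 μM) or diosgenin (0, 15, 30 μM), lysed in RIPA and boiled 10 min. 30 μg protein run on 10% SDS-PAGE, blotted to nitrocellulose, blocked in 5% BSA. Primary antibodies used at 1:1000, HRP secondary at 1:5000 for 2 h, ECL detection. β-actin served as loading control.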

A549 [3] = test: Induction of apoptosis in human A549 cells assessed as cell rounding at 15 to 30 uM measured after 48 hrs by phase contrast microscopic analysis; assay type: functional, cell-based; details: dose 15-30 µM; outline: as §1
A549 [4] = test: Induction of apoptosis in human A549 cells assessed as early apoptotic cells at 30 uM after 48 hrs by AnnexinV-FITC/propidium iodide staining based flow cytometry analysis (reference value: 0.5 to 2.3 %); assay type: functional
A549 [5] = test: Induction of apoptosis in human A549 cells assessed as membrane blebbing at 15 to 30 uM measured after 48 hrs by phase contrast microscopic analysis; assay type: functional, cell-based; details: dose 15-30 µM; outline: as §1
A549 [6] = test: Induction of apoptosis in human A549 cells assessed as late apoptotic cells at 15 uM after 48 hrs by AnnexinV-FITC/propidium iodide staining based flow cytometry analysis (reference value: 1 to 3.1 %); assay type: functional
A549 [7] = test: Induction of apoptosis in human A549 cells assessed as increase in Bax expression by Western blot analysis; assay type: functional, cell-based; details: dose 7.5-30 µM; outline: as §2
A549 [8] = test: Induction of apoptosis in human A549 cells assessed as cell shrinkage at 15 to 30 uM measured after 48 hrs by phase contrast microscopic analysis; assay type: functional, cell-based; details: dose 15-30 µM; outline: as §1
A549 [9] = test: Induction of apoptosis in human A549 cells assessed as late apoptotic cells at 30 uM after 48 hrs by AnnexinV-FITC/propidium iodide staining based flow cytometry analysis (reference value: 1 to 3.1 %); assay type: functional
A549 [10] = test: Induction of apoptosis in human A549 cells assessed as decrease in Bcl-2 expression by Western blot analysis; assay type: functional, cell-based; details: dose 7.5-30 µM; outline: as §2
GES1 = test: Cytotoxicity against human GES1 cells assessed as reduction in cell viability measured after 48 hrs by MTT assay; assay type: cell-based; details: GES1, 48 h
Outline: (§3)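 Cells in DMEM with 10% FBS, penicillin/streptomycin, 37 °C, 5% CO2. Seeded at 5×10^3 per well directly into medium holding graded concentrations of sample and incubated 48 h. MTT (5 mg/mL in PBS) added for 4 h, medium replaced with DMSO, absorbance read at 492 nm. IC50 taken as the concentration giving 50% inhibition of proliferation; three replicates, means ± SD.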

A549 [11] = test: Induction of apoptosis in human A549 cells assessed as nuclear fragmentation at 15 to 30 uM measured after 48 hrs by DAPI staining based fluorescence microscopic analysis; assay type: functional, cell-based; details: dose 15-30 µM
Outline: (§4)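 A549 plated at 2×10^5 cells/well and grown 24 h. Treated 48 h with test compound (15 or 30 μM) or diosgenin (30 μM); vehicle control 0.1% DMSO. Fixed in 4% formaldehyde 1 h at 4 °C, stained with 5 μM DAPI for 10 min at 37 °C in the dark, and viewed by fluorescence microscopy.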

HepG2 [12] = test: Potency index, ratio of diosgenin IC50 to test compound IC50 for cytotoxicity against human HepG2 cells assessed as reduction in cell viability; assay type: functional
A549 [13] = test: Induction of apoptosis in human A549 cells assessed as early apoptotic cells at 15 uM after 48 hrs by AnnexinV-FITC/propidium iodide staining based flow cytometry analysis (reference value: 0.5 to 2.3 %); assay type: functional
A549 [14] = test: Cytotoxicity against human A549 cells assessed as reduction in cell viability measured after 48 hrs by MTT assay; assay type: functional, cell-based; details: A549, 48 h; outline: as §3
A549 [15] = test: Potency index, ratio of diosgenin IC50 to test compound IC50 for cytotoxicity against human A549 cells assessed as reduction in cell viability; assay type: functional
HepG2 [16] = test: Cytotoxicity against human HepG2 cells assessed as reduction in cell viability measured after 48 hrs by MTT assay; assay type: functional, cell-based; details: HepG2, 48 h; outline: as §3
MCF7 = test: Cytotoxicity against human MCF7 cells assessed as reduction in cell viability measured after 48 hrs by MTT assay; assay type: functional, cell-based; details: MCF7, 48 h; outline: as §3
A549 [17] = test: Induction of mitochondrial depolarization in human A549 cells assessed as increase in depolarized cell population measured after 48 hrs by JC1 dye based flow cytometry; assay type: functional; details: dose 15-30 µM
HCT-116 = test: Cytotoxicity against human HCT-116 cells assessed as reduction in cell viability measured after 48 hrs by MTT assay; assay type: functional, cell-based; details: HCT-116, 48 h; outline: as §3
A549 [18] = test: Induction of mitochondrial depolarization in human A549 cells assessed as depolarized cell population at 30 uM measured after 48 hrs by JC1 dye based flow cytometry (reference value: 0.4%); assay type: functional
A549 [19] = test: Induction of apoptosis in human A549 cells assessed as increase in cleaved PARP expression at 7.5 to 30 uM by Western blot analysis; assay type: functional, cell-based; details: dose 7.5-30 µM; outline: as §2
A549 [20] = test: Induction of apoptosis in human A549 cells assessed as increase in cleaved caspase 3 expression at 7.5 to 30 uM by Western blot analysis; assay type: functional, cell-based; details: dose 7.5-30 µM; outline: as §2
A549 [21] = test: Induction of apoptosis in human A549 cells assessed as chromatin condensation at 15 to 30 uM measured after 48 hrs by DAPI staining based fluorescence microscopic analysis; assay type: functional, cell-based; details: dose 15-30 µM; outline: as §4
A549 [22] = test: Induction of apoptosis in human A549 cells assessed as increase in cyto-c expression by Western blot analysis; assay type: functional, cell-based; details: dose 7.5-30 µM; outline: as §2
A549 [23] = test: Induction of mitochondrial depolarization in human A549 cells assessed as depolarized cell population at 15 uM measured after 48 hrs by JC1 dye based flow cytometry (reference value: 0.4%); assay type: functional

With CC(=O)O[C@H]1CC[C@@]2(C)C(=CC[C@H]3[C@@H]4C[C@@H]5O[C@H](CC[C@H](C)c6nnc(-c7cccnc7)s6)[C@@H](C)[C@@H]5[C@@]4(C)CC[C@@H]32)C1 the Activity (A549 [1]) was “Active”, the Activity (A549 [2]) was “Active” and the Activity (A549 [3]) was “Active”. For the same compound, the Activity (A549 [4]) was 60%, the Activity (A549 [5]) was “Active” and the Activity (A549 [6]) was 15.1%. For the same compound, the Activity (A549 [7]) was “Dose-dependent effect”, the Activity (A549 [8]) was “Active” and the Activity (A549 [9]) was 21.3%. For the same compound, the Activity (A549 [10]) was “Dose-dependent effect”, the IC50 (GES1) was 420 µM and the Activity (A549 [11]) was “Active”. The “Ratio IC50” value (HepG2 [12]) was 2.9, the Activity (A549 [13]) was 21% and the IC50 (A549 [14]) was 3.93 µM. The “Ratio IC50” value (A549 [15]) was 6.7, the IC50 (HepG2 [16]) was 11.7 µM and the IC50 (MCF7) was greater than 100 µM. For the same compound, the Activity (A549 [17]) was “Dose-dependent effect”, the IC50 (HCT-116) was 29.6 µM and the Activity (A549 [18]) was 26%. The Activity (A549 [19]) was “Active”, the Activity (A549 [20]) was “Active” and the Activity (A549 [21]) was “Active”. For the same compound, the Activity (A549 [22]) was “Dose-dependent effect” and the Activity (A549 [23]) was 7.5%.
